The test system of data set [1] is Plasmodium berghei. As to the kind of experiment: Antimalarial activity against Plasmodium berghei KBG173 infected in mouse assessed as cured mouse at 5 mg/kg, iv BID administered on day 3, 4 and 5 post infection measured up to day 31. The data set is classed as functional, organism-based. On the set-up: dose 5 mg/kg. Put shortly: (§1)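 Male mice (24–30 g) inoculated intraperitoneally with 5 × 10⁶ P. berghei KBG-173-infected erythrocytes; parasitemia about 1.0–3.7% by day 3. Dosing twice daily on days 3–5 postinfection. Blood smears negative on day 31 counted as cured, scored as cured/total mice (5 per dose). Mice losing ≥20% body weight sacrificed.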

The subject of data set [2] is Plasmodium berghei. Kind of data set: Antimalarial activity against Plasmodium berghei KBG173 infected in mouse assessed as decrease in parasitemia at 20 mg/kg, iv BID administered on day 3, 4 and 5 post infection measured on day 31 relative to control. The class given is functional, organism-based. The arrangement: dose 20 mg/kg. Put shortly: as §1
The test system of data set [3] is Plasmodium berghei. Kind of data set: Antimalarial activity against Plasmodium berghei KBG173 infected in mouse assessed as decrease in parasitemia at 15 mg/kg, iv BID administered on day 3, 4 and 5 post infection measured on day 31 relative to control. The class given is functional, organism-based. The arrangement: dose 15 mg/kg. Put shortly:
as §1

Data set [4] relates to Plasmodium berghei. Kind of data set: Antimalarial activity against Plasmodium berghei KBG173 infected in mouse assessed as decrease in parasitemia at 20 mg/kg, ip BID administered on day 3, 4 and 5 post infection measured on day 31 relative to control. The class given is functional, organism-based. The arrangement: dose 20 mg/kg. Put shortly:
as §1

Data set [5] concerns Plasmodium berghei. As to the kind of experiment: Antimalarial activity against Plasmodium berghei KBG173 infected in mouse assessed as decrease in parasitemia at 10 mg/kg, ip BID administered on day 3, 4 and 5 post infection measured on day 31 relative to control. On the set-up: dose 10 mg/kg. The data set is classed as functional, organism-based. The method in brief:
as §1

The subject of a further data set is HepG2. As to the kind of experiment: Cytotoxicity against human HepG2 cells after 24 hrs by MTS assay. The data set is classed as cell-based. The following applies: HepG2, 24 h. The method in brief:
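HepG2 cells kept in RPMI 1640 with 10% FBS plus antibiotics at 37 °C, 5% CO₂. 50 000 cells per well exposed to 10 two-fold serial dilutions for 24 h. MTS reagent then added for 2 h more, absorbance read at 490 nm, IC50 derived.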
For orientation: Tetrazolium assays rely on reduction of a dye to a coloured formazan, in cell work by metabolically active cells.

Data set [6] is described as follows: Clearance at steady state in CD1 mouse at 5 mg/kg, iv. The data set is classed as ADME, organism-based. On the set-up: dose 5 mg/kg, route intravenous. The following applies: in vivo, read-out: CLss. Put shortly: (§2)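 Male CD-1 mice (N = 3 per route) dosed IV at 5 mg/kg or orally at 25 mg/kg while fasted, mostly in saline (2.5 mg/mL). Tail-vein blood taken up to 24 h, cardiac puncture at 30 h. Samples hemolyzed, protein-precipitated with acetonitrile plus internal standard, analysed by positive ESI LC-MS/MS.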

A short description of data set [7]: Volume of distribution at steady state in CD1 mouse at 5 mg/kg, iv. The data set is classed as ADME, organism-based. On the set-up: dose 5 mg/kg, route intravenous. The settings on record: in vivo, read-out: Vdss. The method in brief: as §2
Data set [8] deals with Mus musculus. Kind of data set: Half life in CD1 mouse at 5 mg/kg, iv. The data set is classed as ADME, organism-based. On the set-up: dose 5 mg/kg, route intravenous. The settings on record: mouse, in vivo. Put shortly:
as §2

Data set [9] in a line: Oral bioavailability in CD1 mouse at 25 mg/kg. The data set is classed as ADME, organism-based. The settings on record: in vivo. The method in brief:
as §2

Data set [10] can be described thus: Fraction unbound in CD1 mouse plasma at 5 mg/kg, iv. The class given is ADME, organism-based. On the set-up: dose 5 mg/kg, route intravenous. Put shortly: (§3)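 Fraction unbound measured in mouse plasma by ultrafiltration at 1 μg/mL. Unbound clearance = blood clearance/fu, assuming blood/plasma ratio of 1. Blood clearance comes from male CD-1 mice dosed IV at 5 mg/kg, with tail-vein sampling up to 24 h and LC-MS/MS analysis.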

The subject of data set [11] is Mus musculus. Kind of data set: Unbound clearance in CD1 mouse at 5 mg/kg, iv. The class given is ADME, organism-based. The arrangement: dose 5 mg/kg, route intravenous. The settings on record: in vivo. The method in brief:
as §3

Data set [12] has as its system Plasmodium berghei. Kind of data set: Antimalarial activity against Plasmodium berghei KBG173 infected in mouse assessed as cured mouse at 15 mg/kg, iv BID administered on day 3, 4 and 5 post infection measured up to day 31. The class given is functional, organism-based. On the set-up: dose 15 mg/kg. The method in brief:
as §1

Data set [13] has as its system Plasmodium berghei. Kind of data set: Antimalarial activity against Plasmodium berghei KBG173 infected in mouse assessed as mouse survival time at 5 mg/kg, iv BID administered on day 3, 4 and 5 post infection. The class given is functional. The method in brief:
(§4)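 Male mice (24−30 g) inoculated intraperitoneally with 5 × 10⁶ P. berghei KBG-173-infected erythrocytes; parasitemia 1.0–3.7% by day 3. IV dosing twice daily on days 3, 4 and 5 post-infection. Read-out is the survival time of the last animal alive. Mice blood-smear negative on day 31 counted as cured; mice losing ≥20% body weight sacrificed.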

Data set [14] relates to Plasmodium berghei. As to the kind of experiment: Antimalarial activity against Plasmodium berghei KBG173 infected in mouse assessed as mouse survival time at 15 mg/kg, iv BID administered on day 3, 4 and 5 post infection. The class given is functional. Put shortly: as §4
In data set [15] the test system is Plasmodium berghei. As to the kind of experiment: Antimalarial activity against Plasmodium berghei KBG173 infected in mouse assessed as decrease in parasitemia at 10 mg/kg, iv BID administered on day 3, 4 and 5 post infection measured on day 31 relative to control. The data set is classed as functional, organism-based. The arrangement: dose 10 mg/kg. Put shortly: as §1

Calls of active or inactive are those of the source. The calls are words filed in the database; no cut-off is given here.

On to `CC[C@H]1OC(=O)[C@H](C)[C@@H](O[C@H]2C[C@@](C)(OC)[C@@H](O)[C@H](C)O2)[C@H](C)[C@@H](O[C@@H]2O[C@H](C)C[C@H](N(C)C)[C@H]2O)[C@](C)(O)C[C@@H](C)CN(CCCNc2ccnc3cc(Cl)ccc23)[C@H](C)[C@@H](O)[C@]1(C)O`, for which the outcome in the data set with Plasmodium berghei [1] and in the data set with Plasmodium berghei [5] was inactive. Besides, the outcome with Plasmodium berghei [2], in the data set with Plasmodium berghei [3] and in the data set with Plasmodium berghei [4] was Active.
As a reminder, the IC50 is the concentration needed to halve the response being measured. Usually bioavailability stands for the share of a dose that reaches the circulation, judged against a reference dose that is usually intravenous. In general, fraction unbound refers to the share of the substance not bound to proteins or other matrix. A low value points to extensive binding. For `CC[C@H]1OC(=O)[C@H](C)[C@@H](O[C@H]2C[C@@](C)(OC)[C@@H](O)[C@H](C)O2)[C@H](C)[C@@H](O[C@@H]2O[C@H](C)C[C@H](N(C)C)[C@H]2O)[C@](C)(O)C[C@@H](C)CN(C)[C@H](C)[C@@H](O)[C@]1(C)O` [AZITHROMYCIN], the IC50 with HepG2 was > 50 µM. Also, in [6], the clearance worked out at 16 mL/min/kg. The Vd in [7] came out at 8.8 L/kg. The compound further showed a t1/2 in the data set with Mus musculus [8] of 8.3 h. The same compound registered a bioavailability in [9] of 72%. In data set [10], this compound registered a fraction unbound of 0.69. In the data set on Mus musculus [11], this compound yielded a CL free of 23.2 mL/min/kg. The outcome in the data set on Plasmodium berghei [1], in the data set with Plasmodium berghei [12] and in the data set on Plasmodium berghei [15] was inactive. Moreover, the Survival was determined as 17 days with Plasmodium berghei [13] and 19 days with Plasmodium berghei [14].

For the origin of these results see ChEMBL document CHEMBL2029228, “Antimalarial activity of 9a-N substituted 15-membered azalides with improved in vitro and in vivo activity over azithromycin” (J Med Chem, 2012).
